Laboratory results reported in article PMC9200134 (Chemical Science, 2022).

How the values were obtained:
[1] = reference value, aerated CD3OD; cited from earlier work
[2] = at 3.3 μM; cited from earlier work
[3] = system: lung (A549) cancer cell line; assay: SRB cytotoxicity assay in 2D monolayers, dark vs green light; assay type: cell-based, human; conditions: read-out: EC50 (cell growth inhibition); A549 2D, dark (0 J cm^−2)
How it was run: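 Cells were given test compound for 24 h. They were then irradiated (520 nm, 15 min, 21 mW cm−2, 19 J cm−2) or kept dark, and incubated a further 48 h. Cells were fixed in 10% TCA for 48 h at 4 °C and stained with 0.6% SRB. Absorbance was averaged over triplicate wells and viability taken relative to untreated wells. There were three biological replicates from different passages.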

[4] = system: wild type zebrafish embryos; conditions: intravenous or retro-orbital injection, embryo type not stated; cited from earlier work

In the case of `[Ru+2].c1ccc(-c2ccccn2)nc1.c1ccc(-c2ccccn2)nc1.c1ccc(-c2ccccn2)nc1` [[Ru(bpy)3]^2+], the “1O2 generation quantum yield Φ^refΔ” value [1] is given as 0.73.

In the case of `N.N.[Cl][Pt][Cl]` [Cisplatin], the “Platinum content in the nucleus” value [2] is listed as 0.6 ng Pt/10^6 cells and the EC50 [3] is listed as 3 µM.

For `Cc1ccnc(-c2cc(C)ccn2)c1.Cc1ccnc(-c2cc(C)ccn2)c1.[Cl-].[Cl-].[Ru+2].c1csc(-c2ccc(-c3ccc(-c4nc5c6cccnc6c6ncccc6c5[nH]4)s3)s2)c1` [TLD-1433], the “MTD in zebrafish embryo” value [4] is listed as 4.6 mM.
